Measured values gathered from unrelated publications.
Lines come from different studies, so protocols differ.
Cell line: HCT-116
Effect on: cell growth or viability

For `COc1cc2c(OC)nc3c4cc5c(cc4cc(O)c3c2cc1OC)OCO5`, the GI50 was 5.7 µM (MTT; 72 h).
With `Cc1c(OCC(F)(F)F)ccnc1COc1ccc(NC(=O)Nc2cccc(C(F)(F)F)c2)cc1` the IC50 was 5.43 µM (MTT; 72 h).
For `COc1cc(CNC(=O)CCCC/C=C/C(C)C)ccc1O`, the inhibition was 0% (SRB; 10 µM).
`COc1cc(/C=N/n2c(C)nc3ccc(C)cc3c2=O)ccc1OCc1ccccc1` gave a viability of 74.5% (LDH; 200 µg/mL, 24 h).
`COc1ccc(C(=O)/C=C/c2ccc3c(c2)OCCO3)cc1S(N)(=O)=O` has an inhibition of 57% (SRB; 10 µM).
`COc1cc2c(OC)nc3c4cc5c(cc4cc(OCCN(C)C)c3c2cc1OC)OCO5` gave a GI50 of > 100 µM (MTT; 72 h).
With `COc1ccc(C(=O)/C=C/c2ccc(Cl)c(Cl)c2)cc1S(N)(=O)=O` the GI50 was 1.2 µM (SRB; 48 h).
For `COc1ccc(NC(=O)c2c(Nc3ccccc3)sc(C#N)c2NC(=O)CNc2ccc(Cl)cc2)cc1`, the viability was 48.6% (SRB; 10 µM, 48 h).
`S=C([S][Au-][P+](CCCCCC[P+]([Au-][S]C(=S)n1cccn1)(c1ccccc1)c1ccccc1)(c1ccccc1)c1ccccc1)n1cccn1` has a GI50 of 0.42 µM.
`COc1ccc(NC(=O)c2c(Nc3ccccc3)sc(C#N)c2NC(=O)CNc2ccc(OC)c(OC)c2)cc1` has a viability of 53.6% (SRB; 10 µM, 48 h).
For `COc1ccc(C(=O)/C=C/c2ccccc2Br)cc1S(N)(=O)=O`, the GI50 was 1.5 µM (SRB; 48 h).
`COc1ccc(NC(=O)c2c(Nc3ccccc3)sc(C(=O)NN=Cc3ccc(Cl)cc3)c2NC(C)=O)cc1` has a viability of 74.2% (SRB; 1 µM, 48 h).
For `COc1cc(NCC(=O)Nn2c(C)nc3ccc(Cl)cc3c2=O)cc(OC)c1OC`, the viability was 54.5% (LDH; 200 µg/mL, 24 h).
With `COc1ccc(C(=O)/C=C/c2ccc3ccccc3c2)cc1S(N)(=O)=O` the inhibition was 198% (SRB; 10 µM).
`COc1ccc(NCC(=O)Nc2c(C#N)sc(Nc3ccccc3)c2C(=O)Nc2ccc(OC)cc2)cc1` has a viability of 70.2% (SRB; 1 µM, 48 h).
`COc1cc2c(OC)nc3c4cc5c(cc4cc(OCCCN(C)C)c3c2cc1OC)OCO5` has a GI50 of 15 µM (MTT; 72 h).
`COc1ccc(C(=O)/C=C/c2cccc3ccccc23)cc1S(N)(=O)=O` gave a GI50 of 1.3 µM (SRB; 48 h).
`Cc1nc2ccc(Cl)cc2c(=O)n1NC(=O)CCl` gave a viability of 89% (LDH; 200 µg/mL, 24 h).
With `COc1ccc(C(=O)/C=C/c2cc3c(cc2Br)OCO3)cc1S(N)(=O)=O` the inhibition was 198% (SRB; 10 µM).
`CCN(CC)CCCOc1cc2cc3c(cc2c2nc(OC)c4cc(OC)c(OC)cc4c12)OCO3` has a GI50 of 13 µM (MTT; 72 h).
The viability of `CNC(=O)c1cc(Oc2ccc(NC(=O)Nc3ccc(Cl)c(C(F)(F)F)c3)cc2)ccn1` is reported as 46.6% (SRB; 1 µM, 48 h).
`COc1ccc(C(=O)/C=C/c2cccc(Cl)c2Cl)cc1S(N)(=O)=O` has a GI50 of 1.3 µM (SRB; 48 h).
With `COc1ccc(NC(=O)c2c(Nc3ccccc3)sc(C(=O)NN=Cc3ccc(OC)c(O)c3)c2NC(C)=O)cc1` the viability was 83.7% (SRB; 10 nM, 48 h).
The inhibition of `COc1ccccc1/C=C/C(=O)c1ccc(OC)c(S(N)(=O)=O)c1` is reported as 95% (SRB; 10 µM).
For `COc1ccc(NC(=O)c2c(Nc3ccccc3)sc(C(=O)NN=Cc3cc(OC)c(OC)c(OC)c3)c2NC(C)=O)cc1`, the viability was 86.1% (SRB; 0.1 µM, 48 h).
With `COc1cc(/C=N/n2c(C)nc3ccc(C)cc3c2=O)cc([N+](=O)[O-])c1O` the viability was 90% (LDH; 200 µg/mL, 24 h).
